Reference: ChEMBL document CHEMBL1154716, “Synthesis of some new S-triazine based chalcones and their derivatives as potent antimicrobial agents” (2010)
In brackets after ≈: the same amount, converted by molar mass. Activity calls are given as the source filed them. No cut-off for these calls is given here.

Experiments:
Bacillus cereus [1] = assay: Antimicrobial activity against Bacillus cereus at 10 ug/disk after 24 hrs by disk diffusion assay; format: functional
In short: (§1)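 Disc diffusion on 4 mm filter discs. Bacteria are grown overnight in LB at 28 C, then adjusted in saline to 1.0 × 10^5 cfu/ml. The suspension is mixed into top agar over peptone agar plates. Plates are incubated 24 h at 28 C, and growth-inhibition zone diameter is measured. Streptomycin and ampicillin controls are applied from a 1 mg/ml stock. Tests are done in duplicate.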

Listeria monocytogenes [2] = assay: Antimicrobial activity against Listeria monocytogenes at 1 umol/spot after 18 hrs by TLC-bioautographic method; format: functional
In short: (§2)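 TLC bioautography. Samples are spotted on silica gel TLC plates, then sprayed with bacteria (1.0 × 10^5 cfu/ml) in tryptic soy broth. Plates are incubated 18 h at 37 C and sprayed with 3% aqueous p-iodonitrotetrazolium violet. After a further 3 h, growth is stopped with 70% EtOH. White zones on a pink background are scored as inhibition-zone diameter with standard errors.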

Enterobacter cloacae [3] = assay: Antimicrobial activity against Enterobacter cloacae at 10 ug/disk after 24 hrs by disk diffusion assay; format: functional; in short: as §1
Listeria monocytogenes [4] = assay: Antimicrobial activity against Listeria monocytogenes after 24 hrs by microdilution technique; format: functional
In short: (§3)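 Broth microdilution in LB medium. Inoculum is 1.0 × 10^4 cfu per well, from a saline-adjusted suspension of 1.0 × 10^5 cfu/ml. Compounds are dissolved in DMSO. Incubated 24 h at 28 C. MIC is the lowest concentration with no visible growth under a binocular microscope. MBC is read by subculture into fresh broth for 72 h, with no growth taken as 99.5% kill. OD is read at 655 nm.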

Micrococcus flavus [5] = assay: Antimicrobial activity against Micrococcus flavus after 24 hrs by microdilution technique; format: functional; in short: as §3
Escherichia coli [6] = assay: Antimicrobial activity against Escherichia coli at 1 umol/disk after 24 hrs by disk diffusion assay; format: functional; in short: as §1
Enterobacter cloacae [7] = assay: Antimicrobial activity against Enterobacter cloacae at 1 umol/disk after 24 hrs by disk diffusion assay; format: functional; in short: as §1
Listeria monocytogenes [8] = assay: Antimicrobial activity against Listeria monocytogenes at 1 umol/disk after 24 hrs by disk diffusion assay; format: functional; in short: as §1
Pseudomonas aeruginosa [9] = assay: Antimicrobial activity against Pseudomonas aeruginosa at 1 umol/spot after 18 hrs by TLC-bioautographic method; format: functional; in short: as §2
Pseudomonas aeruginosa [10] = assay: Antimicrobial activity against Pseudomonas aeruginosa at 10 ug/disk after 24 hrs by disk diffusion assay; format: functional; in short: as §1
Bacillus cereus [11] = assay: Antimicrobial activity against Bacillus cereus after 24 hrs by microdilution technique; format: functional; in short: as §3
Bacillus cereus [12] = assay: Antimicrobial activity against Bacillus cereus at 1 umol/spot after 18 hrs by TLC-bioautographic method; format: functional; in short: as §2
Enterobacter cloacae [13] = assay: Antimicrobial activity against Enterobacter cloacae at 1 umol/spot after 18 hrs by TLC-bioautographic method; format: functional; in short: as §2
Salmonella typhimurium [14] = assay: Antimicrobial activity against Salmonella Typhimurium at 1 umol/spot after 18 hrs by TLC-bioautographic method; format: functional; conditions: Salmonella enterica subsp. enterica serovar Typhimurium; in short: as §2
Pseudomonas aeruginosa [15] = assay: Antimicrobial activity against Pseudomonas aeruginosa after 24 hrs by microdilution technique; format: functional; in short: as §3
Salmonella typhimurium [16] = assay: Antimicrobial activity against Salmonella Typhimurium at 10 ug/disk after 24 hrs by disk diffusion assay; format: functional, organism-based; conditions: Salmonella enterica subsp. enterica serovar Typhimurium; in short: as §1
Micrococcus flavus [17] = assay: Antimicrobial activity against Micrococcus flavus at 1 umol/spot after 18 hrs by TLC-bioautographic method; format: functional; in short: as §2
Salmonella typhimurium [18] = assay: Antimicrobial activity against Salmonella Typhimurium after 24 hrs by microdilution technique; format: functional, Salmonella enterica subsp. enterica serovar Typhimurium; conditions: Salmonella enterica; in short: as §3
Enterobacter cloacae [19] = assay: Antimicrobial activity against Enterobacter cloacae after 24 hrs by microdilution technique; format: functional; in short: as §3
Escherichia coli [20] = assay: Antimicrobial activity against Escherichia coli at 10 ug/disk after 24 hrs by disk diffusion assay; format: functional; in short: as §1
Staphylococcus aureus [21] = assay: Antimicrobial activity against Staphylococcus aureus at 10 ug/disk after 24 hrs by disk diffusion assay; format: functional; in short: as §1
Escherichia coli [22] = assay: Antimicrobial activity against Escherichia coli after 24 hrs by microdilution technique; format: functional; in short: as §3
Staphylococcus aureus [23] = assay: Antimicrobial activity against Staphylococcus aureus at 1 umol/spot after 18 hrs by TLC-bioautographic method; format: functional; in short: as §2
Micrococcus flavus [24] = assay: Antimicrobial activity against Micrococcus flavus at 10 ug/disk after 24 hrs by disk diffusion assay; format: functional; in short: as §1
Salmonella typhimurium [25] = assay: Antimicrobial activity against Salmonella Typhimurium at 1 umol/disk after 24 hrs by disk diffusion assay; format: functional, organism-based; conditions: Salmonella enterica subsp. enterica serovar Typhimurium; in short: as §1
Micrococcus flavus [26] = assay: Antimicrobial activity against Micrococcus flavus at 1 umol/disk after 24 hrs by disk diffusion assay; format: functional; in short: as §1
Staphylococcus aureus [27] = assay: Antimicrobial activity against Staphylococcus aureus after 24 hrs by microdilution technique; format: functional; in short: as §3
Pseudomonas aeruginosa [28] = assay: Antimicrobial activity against Pseudomonas aeruginosa at 1 umol/disk after 24 hrs by disk diffusion assay; format: functional; in short: as §1
Bacillus cereus [29] = assay: Antimicrobial activity against Bacillus cereus at 1 umol/disk after 24 hrs by disk diffusion assay; format: functional; in short: as §1
Escherichia coli [30] = assay: Antimicrobial activity against Escherichia coli at 1 umol/spot after 18 hrs by TLC-bioautographic method; format: functional; in short: as §2
Listeria monocytogenes [31] = assay: Antimicrobial activity against Listeria monocytogenes at 10 ug/disk after 24 hrs by disk diffusion assay; format: functional; in short: as §1
Staphylococcus aureus [32] = assay: Antimicrobial activity against Staphylococcus aureus at 1 umol/disk after 24 hrs by disk diffusion assay; format: functional; in short: as §1

Row | Compound | inhibition zone (IZ) (Bacillus cereus [1]) | inhibition zone (IZ) (Listeria monocytogenes [2]) [millimeter] | inhibition zone (IZ) (Enterobacter cloacae [3]) | MBC (Listeria monocytogenes [4]) [µM] | MIC (Listeria monocytogenes [4]) [µM] | MBC (Micrococcus flavus [5]) [µM] | MIC (Micrococcus flavus [5]) [µM] | inhibition zone (IZ) (Escherichia coli [6]) | inhibition zone (IZ) (Enterobacter cloacae [7]) | inhibition zone (IZ) (Listeria monocytogenes [8]) | inhibition zone (IZ) (Pseudomonas aeruginosa [9]) | inhibition zone (IZ) (Pseudomonas aeruginosa [10]) | MBC (Bacillus cereus [11]) [µM] | MIC (Bacillus cereus [11]) [µM] | inhibition zone (IZ) (Bacillus cereus [12]) | inhibition zone (IZ) (Enterobacter cloacae [13]) [millimeter] | inhibition zone (IZ) (Salmonella typhimurium [14]) | MBC (Pseudomonas aeruginosa [15]) [µM] | MIC (Pseudomonas aeruginosa [15]) [µM] | inhibition zone (IZ) (Salmonella typhimurium [16]) | other results
1 | COc1ccccc1C1CC(c2ccc(Nc3nc(Nc4ccccc4)nc(Nc4ccccc4)n3)cc2)=NN1C(C)=O (stereo not given) | inactive | 0.08 | inactive | 700 (≈ 399 µg/mL) | 700 (≈ 399 µg/mL) | 350 (≈ 200 µg/mL) | 175 (≈ 99.9 µg/mL) | inactive | inactive | inactive | inactive | inactive | 350 (≈ 200 µg/mL) | 175 (≈ 99.9 µg/mL) | inactive | 0.08 | inactive | 700 (≈ 399 µg/mL) | 350 (≈ 200 µg/mL) | inactive | inhibition zone (IZ) (Micrococcus flavus [17]): inactive; MBC (Salmonella typhimurium [18]): 700 µM (≈ 399 µg/mL); MIC (Salmonella typhimurium [18]): 350 µM (≈ 200 µg/mL); MBC (Enterobacter cloacae [19]): 350 µM (≈ 200 µg/mL); MIC (Enterobacter cloacae [19]): 175 µM (≈ 99.9 µg/mL); inhibition zone (IZ) (Escherichia coli [20]): inactive; inhibition zone (IZ) (Staphylococcus aureus [21]): inactive; MBC (Escherichia coli [22]): 700 µM (≈ 399 µg/mL); MIC (Escherichia coli [22]): 350 µM (≈ 200 µg/mL); inhibition zone (IZ) (Staphylococcus aureus [23]): inactive; inhibition zone (IZ) (Micrococcus flavus [24]): inactive; inhibition zone (IZ) (Salmonella typhimurium [25]): inactive; inhibition zone (IZ) (Micrococcus flavus [26]): inactive; MBC (Staphylococcus aureus [27]): 700 µM (≈ 399 µg/mL); MIC (Staphylococcus aureus [27]): 350 µM (≈ 200 µg/mL); inhibition zone (IZ) (Pseudomonas aeruginosa [28]): inactive; inhibition zone (IZ) (Bacillus cereus [29]): inactive; inhibition zone (IZ) (Escherichia coli [30]): inactive; inhibition zone (IZ) (Listeria monocytogenes [31]): inactive; inhibition zone (IZ) (Staphylococcus aureus [32]): inactive
2 | O=C(/C=C/c1cccs1)c1ccc(Nc2nc(Nc3ccccc3)nc(Nc3ccccc3)n2)cc1 | inactive | 0.08 | inactive | 816 (≈ 400 µg/mL) | 408 (≈ 200 µg/mL) | 408 (≈ 200 µg/mL) | 204 (≈ 100 µg/mL) | inactive | inactive | inactive | inactive | inactive | 408 (≈ 200 µg/mL) | 204 (≈ 100 µg/mL) | inactive | 0.08 | inactive | 816 (≈ 400 µg/mL) | 408 (≈ 200 µg/mL) | inactive | inhibition zone (IZ) (Micrococcus flavus [17]): inactive; MBC (Salmonella typhimurium [18]): 816 µM (≈ 400 µg/mL); MIC (Salmonella typhimurium [18]): 408 µM (≈ 200 µg/mL); MBC (Enterobacter cloacae [19]): 408 µM (≈ 200 µg/mL); MIC (Enterobacter cloacae [19]): 204 µM (≈ 100 µg/mL); inhibition zone (IZ) (Escherichia coli [20]): inactive; inhibition zone (IZ) (Staphylococcus aureus [21]): inactive; MBC (Escherichia coli [22]): 816 µM (≈ 400 µg/mL); MIC (Escherichia coli [22]): 408 µM (≈ 200 µg/mL); inhibition zone (IZ) (Staphylococcus aureus [23]): inactive; inhibition zone (IZ) (Micrococcus flavus [24]): inactive; inhibition zone (IZ) (Salmonella typhimurium [25]): inactive; inhibition zone (IZ) (Micrococcus flavus [26]): inactive; MBC (Staphylococcus aureus [27]): 816 µM (≈ 400 µg/mL); MIC (Staphylococcus aureus [27]): 408 µM (≈ 200 µg/mL); inhibition zone (IZ) (Pseudomonas aeruginosa [28]): inactive; inhibition zone (IZ) (Bacillus cereus [29]): inactive; inhibition zone (IZ) (Escherichia coli [30]): inactive; inhibition zone (IZ) (Listeria monocytogenes [31]): inactive; inhibition zone (IZ) (Staphylococcus aureus [32]): inactive
